Only a selection was taken, and hits are over-represented in it overall.
CHOP inh: inhibitors of CHOP induction in ER stress response | inhibition, % at 10 µM | 220,000 compounds, 3.8% hits | CHO-K1 CHOP-promoter luciferase, tunicamycin-induced, 15-18 h;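 active means compounds that reduced the stress-induced luciferase reporter signal by more than about 70% of percent inhibition, limit read from the data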
UPR XBP1 act: activators of adaptive arm of unfolded protein response (XBP1). CHO-XBP1 luciferase reporter, IRE1-XBP1 UPR activation, luminescence; percent of tunicamycin response, DMSO as zero. activation, % at 20 µM. 330,000 compounds, 0.33% hits;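 active means versus positive control, 20 µM dose yields 30% or more activation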
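Material: CHO cell line with stable XBP1 luciferase reporter; buffer or medium: F12 medium containing 10% fetal bovine serum; compound: single point, 20 µM final compound, 1% DMSO; incubation: 6 h treatment, 37 °C; measured by: glow luminescence from Steady-Glo reagent; evaluation: activation, % of tunicamycin; control set: tunicamycin high, DMSO low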
Bfl-1 A1 inh: inhibitors of the anti-apoptotic protein A1, read as caspase activation. MEF A1-2A-BIM cells, Caspase-Glo 3/7 luminescence, 3 h; percent of clofoctol response, vehicle zero. caspase activation, % (no concentration beside the values). 330,000 compounds, 0.066% hits;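 active means over half of replicate activation scores above 10%, or exactly half above 10 with the replicate mean above 10; inconclusive means replicate mean below 10 yet half the replicates above 10; inactive means over half of replicates below 10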
UPR CHOP act: activators of apoptotic arm of unfolded protein response (CHOP); CHO-CHOP luciferase reporter, UPR activation, luminescence; percent of tunicamycin response over DMSO baseline; activation, % at 10 µM; 330,000 compounds, 0.34% hits;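 active means at 10 µM dose, activation of 40% or more, normalized to positive control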
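Material: CHO-CHOP cells, stable luciferase reporter of PERK-eIF2a-CHOP signalling; quantity: 500 reporter cells seeded per well; buffer or medium: F12 medium containing 10% fetal bovine serum; compound: one dose, 10 µM in 0.5% DMSO; incubation: 6 h compound treatment, 37 °C; measured by: Steady-Glo luciferase luminescence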
Hits are given with their value; – = inactive; ? = inconclusive; · = no result shown.

SMILES	CHOP inh	UPR XBP1 act	Bfl-1 A1 inh	UPR CHOP act
CCOC(=O)c1c(NC(=S)NC)sc2c1CC(C)(C)SC2	95	–	–	–
Nc1ccc(-c2nc3c(ccc4ccccc43)[nH]2)cc1	·	–	–	–
Cc1[nH]nc(N=CC2=C(O)CC(C)(C)CC2=O)c1-c1ccc(Cl)cc1	92	–	–	–
c1cc2c(cc1Nc1nc(-c3ccc4c(c3)OCO4)cs1)OCCO2	–	–	–	–
CCCc1cc(=O)[nH]c(Nc2cc(OC)ccc2OC)n1	74.5	–	–	–
Cc1ccc(-n2c(C)cc(/C=c3/sc4nc5ccccc5n4c3=O)c2C)cc1	85	–	–	–
CCCCCCCCC(=O)N/N=C/c1cccc(Br)c1	86.5	–	–	–
CC(=O)OC(c1nc2ccccc2c(=O)n1C1CC2(OC1=O)c1ccccc1N1C(=O)C(C)(C)N(O)C12)C(C)C (stereo not drawn)	–	–	–	–
CCN(CC)C(=O)CSC(Nc1ccc(F)cc1)=C(C#N)C#N	–	–	–	–
COc1ccc(C(=O)Nc2ccc(Oc3ncnc4sc(-c5ccccc5)cc34)cc2)cc1OC	–	–	–	–
O=C(N/N=C/c1cc([N+](=O)[O-])ccc1O)c1ccc(COc2ccc3c(c2)CCC3)o1	·	32.7	–	–
CC1CCCCN1c1nc(-c2ccncc2)nc2ccccc12 (stereo not drawn)	76.5	–	–	–
CCSc1nc2sc3c(c2c(=O)[nH]1)CCCC3	–	–	–	–
Cc1nc2ccc(C(C(F)(F)F)(C(F)(F)F)C(F)(F)F)cc2[nH]1	73	–	–	–
C=CCSC1=NC(=O)/C(=C/c2cccs2)S1	81	·	–	·
CCn1c(CC(=O)Nc2ccc(C)c(Cl)c2)nnc1SCC(=O)Nc1nc(C)cs1	78.5	–	–	–
COc1ccc(-c2nc(CCl)cs2)cc1OC	–	–	–	–
CCOc1ccc(/C=N/NC(=O)NC23CC4CC(CC(C4)C2)C3)cc1O	·	–	–	–
COc1cc(NC(=O)Cn2nc(C(F)(F)F)c(Br)c2C)cc([N+](=O)[O-])c1	94	–	–	–
N#Cc1c(Nc2ccc(F)cc2)sc(C(=O)c2ccc(F)cc2)c1N	75.5	–	–	–
FC(F)(F)c1cccc(N2CCN(c3ccc4nnc(-c5ccccc5)n4n3)CC2)c1	85	–	–	–
Cc1ccc(NC(=O)COC(=O)CC2CCCC2)cc1Cl	72.4	–	–	–
Cc1ccc(C(=O)Nc2ccccc2C(=O)N2CCN(c3ccccc3)CC2)cc1	·	–	–	–
Fc1ccc2[nH]c3c(N4CCc5ccccc5C4)ncnc3c2c1	73.2	–	–	–
CCN(c1ccc(OC)cc1)S(=O)(=O)c1ccc2c(c1)NC(=O)CS2	·	–	–	–
SMILES	CHOP inh	UPR XBP1 act	Bfl-1 A1 inh	UPR CHOP act
COCCn1c(SCC(=O)Nc2cc(C)on2)nc2ccccc2c1=O	·	–	–	–
CON/C=C(\C=Nc1ccc(Cl)cc1Cl)c1ncc(C(F)(F)F)cc1Cl	–	–	–	–
CCOC(=O)/C=c1\sc2n(c1=O)CCN=2	–	–	–	–
CC(C)CNS(=O)(=O)c1ccc(CCC(=O)N2CCN(c3ccccc3)CC2)cc1	–	–	–	–
CC(=O)Nc1ccc(-c2nnc(SCC(=O)Nc3ccc4c(c3)oc3ccccc34)n2C)cc1	–	–	–	–
CC1CCN(c2ncnc3c2cnn3Cc2ccc(Cl)cc2)CC1	73	–	–	–
CC1CCc2cc(F)ccc2N1C(=O)c1cc2nc(-c3ccco3)cc(C(F)(F)F)n2n1 (stereo not drawn)	–	–	–	–
Cc1nc(Nc2ccccc2)[nH]c(=O)c1CCC(C)C	89.1	–	–	–
O=S(=O)(c1ccc2ccccc2c1)N1CCNCC1	·	–	–	–
Cc1cc(C)c2c(N)c(C(=O)Nc3ncc(C)s3)sc2n1	96.0	–	–	–
Cc1cnn(-c2nc(-c3cccs3)cc(C(F)(F)F)n2)c1	–	–	–	–
CCCCn1c(SCc2ccc(Cl)cc2)nc2c1c(=O)[nH]c(=O)n2C	82.0	–	–	–
COc1ccc(NC(=O)NCCCN2CCN(c3cc(C)ccc3C)CC2)cc1	72	–	–	–
COC(=O)Cc1ccc(NC(=O)c2ccc(C(C)(C)C)cc2)cc1	72.2	–	–	–
COc1ccc(-c2cn3nc(C)c(C)nc3n2)cc1OC	·	–	–	–
Cc1oc(-c2ccccc2)cc1C(N)=O	–	–	–	–
CC(c1ccccc1C(O)c1ccccc1)N(C)C (stereo not drawn)	–	–	–	–
O=C(CCNS(=O)(=O)c1cccc2nonc12)NCCc1ccc(Cl)cc1	76	–	–	–
O=c1[nH]c2ccc(Br)cc2c(-c2ccccc2)c1N1CCOCC1	77.3	–	–	–
COc1ccc(/C=C/C(=O)O)cc1	·	–	·	–
CC(CCc1ccccc1)NC(=O)COC(=O)c1ccc(S(C)(=O)=O)c([N+](=O)[O-])c1 (stereo not drawn)	101.4	–	–	–
Cc1ccc(-n2cc(CNC(C)c3cnn(C)c3C)c(-c3ccc(F)cc3)n2)cc1 (stereo not drawn)	–	–	–	–
COc1cc(CNCC(C)C)c(Br)cc1OCC(=O)NCc1ccccc1	–	–	–	–
O=S(Cc1ccc(Br)cc1)Cc1nnc(SCc2ccc(Cl)cc2)n1-c1ccccc1 (stereo not drawn)	85	–	–	–
Cc1ccc(CNC(=O)C2CC(c3ccccc3C(F)(F)F)=NO2)cc1 (stereo not drawn)	–	–	–	–
SMILES	CHOP inh	UPR XBP1 act	Bfl-1 A1 inh	UPR CHOP act
COc1ccc(CCNC(=O)CCOc2ccc(C)cc2)cc1OC	·	–	6.1	–
O=C(CNc1ccccc1)N/N=C/c1cn(-c2ccccc2)nc1-c1ccccc1	96	–	–	–
O=C(O)CN1C(=O)/C(=C/C=C/c2ccccc2)SC1=S	–	–	–	–
CCCOc1c(Br)cc(C(=O)NCC)cc1OC	–	–	–	–
CCCc1ccc(C(=O)N2CCN(c3ccccc3OCC)CC2)cc1	71	–	–	–
Cc1cc(C)cc(Oc2nc(C(F)(F)F)nc3ccccc23)c1	72	–	–	–
CC(C)Cn1c(SCc2nc3ccccc3c(=O)[nH]2)nc2ccccc2c1=O	82.4	–	–	–
COc1ccc2c(c1)CCc1c(C(=O)NCc3ccc(Cl)cc3)noc1-2	–	–	–	–
Cc1ccc2nc(-c3sc4nc(C)cc(C)c4c3N)[nH]c2c1	91	–	–	–
Cc1cc2cc(C)c(NCCNC(=O)c3cccc(F)c3)nc2cc1C	–	–	–	–

From PubChem
